In brackets after ≈: the same amount, converted by molar mass. Activity calls are given as the source filed them. No cut-off for these calls is given here.
What was measured:
[1] = biological target: T1, Serine-protein kinase ATM (Homo sapiens, UniProt Q13315); assay: Inhibition of ATM (unknown origin) using p53 as substrate incubated for 30 mins followed by substrate addition measured after 2 hrs in presence of ATP by HTRF method
[2] = biological target: T1, Serine-protein kinase ATM; assay: Inhibition of ATM phosphorylation at Ser-1981 residue in human HT-29 cells incubated for 1 hr followed by X-ray irradiation by Hoechst staining based fluorescence plate reader analysis; assay type: cell-based
[3] = biological target: Serine/threonine-protein kinase ATR (Homo sapiens, UniProt Q13535); assay: Inhibition of ATR in human HT-29 cells assessed as reduction in Chk1 phosphorylation at Ser-345 residue after 60 mins in presence of 4-nitroquinoline-1-oxide by Hoechst 33258 staining based plate reader analysis; assay type: cell-based
[4] = biological target: Serine/threonine-protein kinase mTOR (Homo sapiens, UniProt P42345); assay: Inhibition of C-terminal FLAG-tagged recombinant mTOR (1362 to 2549 residues) (unknown origin) using Biotin-Ahx-Lys-Lys-Ala-Asn-Gln-Val-Phe-Leu-Gly-Phe-Thr-Tyr-Val-Ala-Pro-Ser-Val-Leu-Glu-Ser-Val-Lys-Glu-NH2 as substrate after 90 mins by AlphaScreen assay
[5] = biological target: DNA-dependent protein kinase catalytic subunit (Homo sapiens, UniProt P78527); assay: Inhibition of DNAPK (unknown origin) using p53-based peptide substrate preincubated for 5 min prior to ATP addition
[6] = biological target: Phosphatidylinositol 4,5-bisphosphate 3-kinase catalytic subunit alpha isoform (Homo sapiens, UniProt P42336); assay: Inhibition of human recombinant PI3Kalpha using PIP2/ATP as substrate incubated for 20 mins followed by substrate addition by Kinase Glo reagent based luminescence assay
[7] = biological target: Phosphatidylinositol 4,5-bisphosphate 3-kinase catalytic subunit beta isoform (Homo sapiens, UniProt P42338); assay: Inhibition of human recombinant PI3Kbeta using PIP2/ATP as substrate incubated for 20 mins followed by substrate addition by Kinase Glo reagent based luminescence assay
Sequence of Phosphatidylinositol 4,5-bisphosphate 3-kinase catalytic subunit beta isoform (P42338 whole entry, canonical isoform): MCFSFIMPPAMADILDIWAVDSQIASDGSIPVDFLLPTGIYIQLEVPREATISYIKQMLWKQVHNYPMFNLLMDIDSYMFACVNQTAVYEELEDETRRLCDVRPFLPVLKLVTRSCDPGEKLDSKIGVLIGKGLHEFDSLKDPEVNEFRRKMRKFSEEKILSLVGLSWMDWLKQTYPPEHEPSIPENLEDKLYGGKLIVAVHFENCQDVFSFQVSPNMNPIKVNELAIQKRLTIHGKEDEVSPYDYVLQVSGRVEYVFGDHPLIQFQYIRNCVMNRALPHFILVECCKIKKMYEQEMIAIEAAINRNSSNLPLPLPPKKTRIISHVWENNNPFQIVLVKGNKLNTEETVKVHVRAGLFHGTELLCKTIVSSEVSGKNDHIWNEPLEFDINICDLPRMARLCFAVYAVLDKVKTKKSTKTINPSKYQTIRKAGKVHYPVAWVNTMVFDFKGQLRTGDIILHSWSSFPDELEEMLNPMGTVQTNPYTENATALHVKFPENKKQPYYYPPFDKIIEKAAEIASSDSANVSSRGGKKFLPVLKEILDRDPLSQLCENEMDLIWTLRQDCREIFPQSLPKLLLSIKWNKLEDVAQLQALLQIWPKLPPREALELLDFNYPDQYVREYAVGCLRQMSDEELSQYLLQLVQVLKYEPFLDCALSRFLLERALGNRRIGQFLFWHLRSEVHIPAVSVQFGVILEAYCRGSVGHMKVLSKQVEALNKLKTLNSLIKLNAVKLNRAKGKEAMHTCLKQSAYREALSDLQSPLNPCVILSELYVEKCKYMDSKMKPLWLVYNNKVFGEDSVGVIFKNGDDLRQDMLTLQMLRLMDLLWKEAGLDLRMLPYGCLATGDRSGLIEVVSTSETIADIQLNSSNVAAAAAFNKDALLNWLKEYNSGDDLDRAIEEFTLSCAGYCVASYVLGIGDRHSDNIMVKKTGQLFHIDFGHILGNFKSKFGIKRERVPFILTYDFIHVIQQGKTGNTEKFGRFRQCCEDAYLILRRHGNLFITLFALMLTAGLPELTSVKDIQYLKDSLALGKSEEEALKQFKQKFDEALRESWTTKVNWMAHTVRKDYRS

[8] = biological target: Phosphatidylinositol 4,5-bisphosphate 3-kinase catalytic subunit gamma isoform (Homo sapiens, UniProt P48736); assay: Inhibition of human recombinant PI3Kgamma using PIP2/ATP as substrate incubated for 20 mins followed by substrate addition by Kinase Glo reagent based luminescence assay
Homo sapiens = species on record: Homo sapiens; assay: Selectivity ratio of IC50 for ATR in human HT-29 cells to IC50 for ATM in human HT-29 cells; assay type: cell-based
in vitro [9] = details: human, hepatocytes
in vitro [10] = details: rat, hepatocytes
physchem = details: octanol/buffer, pH 7.4
[11] = biological target: T1, Serine-protein kinase ATM; assay: Inhibition of ATM in human HT-29 cells assessed as reduction in ATM phosphorylation at Ser-1981 residue up to 30 uM incubated for 1 hr followed by X-ray irradiation by Hoeschst staining based plate reader analysis; assay type: cell-based
[12] = biological target: Voltage-gated inwardly rectifying potassium channel KCNH2 (Homo sapiens, UniProt Q12809)
SW-620 = assay: Antitumor activity against human SW620 cells xenografted in immunocompromised athymic Swiss nude mouse assessed as tumor growth inhibition at 50 mg/kg, ip once in a week for 3 weeks regime starting day 1 post xenograft; assay type: functional, organism-based
[13] = Volume of distribution at steady state in Han Wistar rat at 2 mg/kg, iv or 5 mg/kg, po; assay type: ADME, organism-based; details: in vivo, read-out: Vdss
[14] = Clearance in Han Wistar rat at 2 mg/kg, iv or 5 mg/kg, po; assay type: ADME, organism-based; details: in vivo
[15] = Clearance in dog at 1.7 mg/kg, iv or 4.2 mg/kg, po; assay type: ADME, organism-based, Canis lupus familiaris; details: in vivo
[16] = Thermodynamic solubility of the compound in 0.1M aqueous phosphate buffer at pH 7.4 after 24 hrs by LC-UV analysis; assay type: physicochemical; details: read-out: Therm_solubility
How it was run: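 Solid samples equilibrated in 0.1 M aqueous phosphate buffer, pH 7.4, for 24 h at 25 °C.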

[17] = Intrinsic clearance in human hepatocytes assessed per million cells; assay type: ADME, cell-based, Hepatocyte; details: read-out: CLH
How it was run: (§1)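 Intrinsic clearance measured in hepatocytes of each species, reported as µL/min/10⁶ cells.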

[18] = Intrinsic clearance in mouse hepatocytes assessed per million cells; assay type: ADME, cell-based, Hepatocyte; details: read-out: CLH; how it was run: as §1
[19] = Intrinsic clearance in rat hepatocytes assessed per million cells; assay type: ADME, cell-based, Hepatocyte; details: read-out: CLH; how it was run: as §1
[20] = Intrinsic clearance in dog hepatocytes assessed per million cells; assay type: ADME, cell-based, Canis lupus familiaris, Hepatocyte; details: read-out: CLH; how it was run: as §1
[21] = Volume of distribution at steady state in dog at 1.7 mg/kg, iv or 4.2 mg/kg, po; assay type: ADME, organism-based, Canis lupus familiaris; details: in vivo, read-out: Vdss
[22] = Oral bioavailability in Han Wistar rat at 5 mg/kg; assay type: ADME, organism-based; details: in vivo
[23] = Oral bioavailability in dog at 4.2 mg/kg; assay type: ADME, organism-based, Canis lupus familiaris; details: in vivo
[24] = AUC (0 to 24 hrs) in nude mouse at 50 mg/kg, po; assay type: ADME, organism-based; parameters: dose 50 mg/kg, time < 24 hr, route oral; details: in vivo
How it was run: (§2)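 Nude mice, single oral dose of 50 mg/kg. Vehicle was either a propylene glycol aqueous solution or 10% DMSO:90% captisol solution.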

Mus musculus = assay: Time duration during which free plasma concentration stays above in-vitro ATM IC50 level in nude mouse at 50 mg/kg, po; assay type: ADME, organism-based; details: in vivo; how it was run: as §2
[25] = Cmax in nude mouse at 50 mg/kg, po; assay type: ADME, organism-based; parameters: dose 50 mg/kg, route oral; details: in vivo; how it was run: as §2
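Throughout, for logD: determined by the shake flask method.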

T1 sequence (Q13315 whole entry): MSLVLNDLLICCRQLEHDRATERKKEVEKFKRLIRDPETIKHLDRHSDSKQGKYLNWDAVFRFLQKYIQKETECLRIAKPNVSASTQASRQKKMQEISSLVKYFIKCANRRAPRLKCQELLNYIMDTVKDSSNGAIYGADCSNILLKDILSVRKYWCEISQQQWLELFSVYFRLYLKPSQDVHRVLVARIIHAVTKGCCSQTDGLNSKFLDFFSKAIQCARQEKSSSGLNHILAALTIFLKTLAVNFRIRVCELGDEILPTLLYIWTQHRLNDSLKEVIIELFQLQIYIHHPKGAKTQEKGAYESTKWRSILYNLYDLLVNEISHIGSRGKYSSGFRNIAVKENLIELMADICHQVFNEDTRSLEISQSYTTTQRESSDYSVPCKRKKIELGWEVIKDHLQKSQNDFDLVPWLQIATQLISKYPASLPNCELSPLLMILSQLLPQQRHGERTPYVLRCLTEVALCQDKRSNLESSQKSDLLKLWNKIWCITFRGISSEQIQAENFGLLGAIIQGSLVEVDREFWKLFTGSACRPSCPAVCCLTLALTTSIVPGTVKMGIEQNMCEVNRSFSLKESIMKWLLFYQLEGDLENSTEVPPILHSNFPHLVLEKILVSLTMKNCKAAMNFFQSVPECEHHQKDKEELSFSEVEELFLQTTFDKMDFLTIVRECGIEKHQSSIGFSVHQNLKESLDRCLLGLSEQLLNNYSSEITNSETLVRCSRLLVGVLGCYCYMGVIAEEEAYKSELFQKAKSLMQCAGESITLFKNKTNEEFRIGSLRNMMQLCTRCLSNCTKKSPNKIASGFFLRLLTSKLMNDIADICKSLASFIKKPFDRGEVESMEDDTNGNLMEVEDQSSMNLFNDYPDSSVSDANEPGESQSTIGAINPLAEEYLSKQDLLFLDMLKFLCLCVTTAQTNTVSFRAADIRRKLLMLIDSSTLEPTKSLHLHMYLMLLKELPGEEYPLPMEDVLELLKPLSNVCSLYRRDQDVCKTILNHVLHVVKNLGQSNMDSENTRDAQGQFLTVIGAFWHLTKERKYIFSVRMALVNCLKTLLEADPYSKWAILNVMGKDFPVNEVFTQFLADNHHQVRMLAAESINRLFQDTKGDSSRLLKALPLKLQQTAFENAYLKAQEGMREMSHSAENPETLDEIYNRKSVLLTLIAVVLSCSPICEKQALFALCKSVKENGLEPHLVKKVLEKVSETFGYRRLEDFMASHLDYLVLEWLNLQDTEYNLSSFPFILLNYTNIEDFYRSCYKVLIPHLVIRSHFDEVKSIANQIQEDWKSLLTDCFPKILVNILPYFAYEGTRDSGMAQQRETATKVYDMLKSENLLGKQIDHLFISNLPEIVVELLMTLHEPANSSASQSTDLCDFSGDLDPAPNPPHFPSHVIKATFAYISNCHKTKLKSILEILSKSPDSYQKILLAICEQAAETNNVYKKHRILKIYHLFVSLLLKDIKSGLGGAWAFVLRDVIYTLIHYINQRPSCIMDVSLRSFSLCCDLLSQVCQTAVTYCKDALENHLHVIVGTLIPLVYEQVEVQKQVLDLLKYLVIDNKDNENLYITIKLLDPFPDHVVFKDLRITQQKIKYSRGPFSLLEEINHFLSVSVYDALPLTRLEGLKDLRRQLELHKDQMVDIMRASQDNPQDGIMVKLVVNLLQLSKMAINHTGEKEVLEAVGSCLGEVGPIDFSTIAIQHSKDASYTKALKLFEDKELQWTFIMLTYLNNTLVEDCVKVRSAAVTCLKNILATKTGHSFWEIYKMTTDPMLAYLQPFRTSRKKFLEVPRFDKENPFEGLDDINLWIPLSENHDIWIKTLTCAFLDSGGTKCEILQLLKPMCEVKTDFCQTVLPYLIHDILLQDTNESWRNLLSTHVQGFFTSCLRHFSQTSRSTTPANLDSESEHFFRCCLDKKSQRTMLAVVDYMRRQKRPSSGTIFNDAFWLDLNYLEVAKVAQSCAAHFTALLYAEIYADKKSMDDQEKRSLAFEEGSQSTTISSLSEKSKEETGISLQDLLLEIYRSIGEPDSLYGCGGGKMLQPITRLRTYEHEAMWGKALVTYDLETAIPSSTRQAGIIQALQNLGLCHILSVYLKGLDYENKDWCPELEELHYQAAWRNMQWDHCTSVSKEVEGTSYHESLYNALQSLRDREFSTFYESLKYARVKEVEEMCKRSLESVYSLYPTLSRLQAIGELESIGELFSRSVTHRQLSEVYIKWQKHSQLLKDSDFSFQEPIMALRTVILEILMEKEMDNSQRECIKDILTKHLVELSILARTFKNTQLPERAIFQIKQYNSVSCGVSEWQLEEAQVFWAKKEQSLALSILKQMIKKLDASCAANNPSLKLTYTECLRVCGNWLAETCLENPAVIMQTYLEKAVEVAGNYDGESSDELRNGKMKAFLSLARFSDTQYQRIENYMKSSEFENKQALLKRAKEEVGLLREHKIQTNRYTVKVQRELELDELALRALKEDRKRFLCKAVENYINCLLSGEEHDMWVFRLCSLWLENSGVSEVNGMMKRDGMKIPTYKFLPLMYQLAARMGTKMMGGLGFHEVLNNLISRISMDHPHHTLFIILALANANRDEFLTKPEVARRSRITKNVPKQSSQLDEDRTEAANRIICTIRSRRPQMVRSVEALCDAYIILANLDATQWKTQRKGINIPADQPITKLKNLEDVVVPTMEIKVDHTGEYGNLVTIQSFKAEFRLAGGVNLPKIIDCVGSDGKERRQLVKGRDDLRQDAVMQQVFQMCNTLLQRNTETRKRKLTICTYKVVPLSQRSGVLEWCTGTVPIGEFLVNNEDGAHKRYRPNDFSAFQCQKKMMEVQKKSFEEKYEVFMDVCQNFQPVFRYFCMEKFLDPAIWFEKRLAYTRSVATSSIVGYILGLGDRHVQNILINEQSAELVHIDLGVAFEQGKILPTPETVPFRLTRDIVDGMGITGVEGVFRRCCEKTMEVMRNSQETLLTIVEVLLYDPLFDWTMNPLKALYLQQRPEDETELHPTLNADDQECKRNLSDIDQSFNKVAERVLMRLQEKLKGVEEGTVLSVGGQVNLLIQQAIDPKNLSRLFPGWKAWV

In the case of `C[C@@H](Nc1c(C(N)=O)cnc2ccc(-c3cccnc3)cc12)c1ccc(Cl)cc1`, the IC50 [1] is reported as 2 nM, the IC50 [2] is reported as 109 nM and the IC50 [3] is reported as 1900 nM. The IC50 [4] was 181 nM, the IC50 [5] was 5 nM and the IC50 [6] was 8 nM. For the same molecule, the IC50 [7] was 21 nM, the IC50 [8] was 45 nM and the Ratio IC50 (Homo sapiens) was greater than 10. It also gave a hepatocyte CLint at 1.5 h (in vitro [9]) of 11 µL/min/1e6 cells, a hepatocyte CLint at 1.5 h (in vitro [10]) of 70 µL/min/1e6 cells and a logD (physchem) greater than 4.3.
For `CCC(CC)COc1c(C(N)=O)cnc2ccc(-c3cccnc3)cc12`, the IC50 [2] was greater than 30000 nM, the IC50 [3] was greater than 30000 nM and the inhibition [11] was “inactive”. For the same molecule, the IC50 [12] was 2100 nM, the hepatocyte CLint at 1.5 h (in vitro [9]) was 42 µL/min/1e6 cells and the hepatocyte CLint at 1.5 h (in vitro [10]) was 260 µL/min/1e6 cells. For the same molecule, the logD (physchem) was greater than 4.3.
In the case of `CCc1c2c(nc3ccc(OC(=O)N4CCC(N5CCCCC5)CC4)cc13)-c1cc3c(c(=O)n1C2)COC(=O)[C@]3(O)CC`, the TGI (SW-620) is reported as “Active”.
`COCc1ccc(-c2ccc3ncc(C(N)=O)c(N[C@@H](C)C4CCOCC4)c3c2)cn1` gave a Vd [13] of 1.1 L/kg, a clearance [14] of 18 mL/min/kg and a clearance [15] of 50 mL/min/kg. It also gave a solubility thermodynamic at 24 h [16] of 590 µM (≈ 248 µg/mL), a hepatocyte CLint [17] of less than 2.6 µL/min/1e6 cells and a hepatocyte CLint [18] of 18 µL/min/1e6 cells. It also gave a hepatocyte CLint [19] of less than 5.3 µL/min/1e6 cells, a hepatocyte CLint [20] of 11 µL/min/1e6 cells and a Vd [21] of 2.6 L/kg. The bioavailability [22] was 46%, the bioavailability [23] was 31% and the AUC(0-t) at 24 h [24] was 40 µM·h. For the same molecule, the Time (Mus musculus) was 10 h, the Cmax [25] was 6 µM and the hepatocyte CLint at 1.5 h (in vitro [9]) was less than 2.6 µL/min/1e6 cells. The hepatocyte CLint at 1.5 h (in vitro [10]) was less than 5.3 µL/min/1e6 cells and the logD (physchem) was 2.5.

— ChEMBL document CHEMBL4477207, “Discovery of Novel 3-Quinoline Carboxamides as Potent, Selective, and Orally Bioavailable Inhibitors of Ataxia Telangiectasia Mutated (ATM) Kinase” (J Med Chem, 2016)
